Measured values gathered from unrelated publications.
4-aminobutyrate aminotransferase, mitochondrial: 4-aminobutyrate aminotransferase, mitochondrial (Homo sapiens, UniProt P80404)
DCAF1: DDB1- and CUL4-associated factor 1 (DCAF1, Homo sapiens, UniProt Q9Y4B6)
P2RX7: P2X purinoceptor 7 (P2RX7, Homo sapiens, UniProt Q99572)

SMILES | target | test | setting | endpoint | result
COc1cc(-c2cncc3c2CN(C)Cc2cc(N4CCNCC4)ccc2-3)cc(OC)c1OC | Hepatocyte growth factor receptor (MET, Homo sapiens, UniProt P08581, Y1230H) | enzyme activity, inhibitor | 1 µM | remaining activity | 86%
N[C@H]1C=C(C(=O)O)CC(F)(F)C1 | 4-aminobutyrate aminotransferase, mitochondrial | enzyme activity, inhibitor |  | kinact/KI | 2.83 M⁻¹ s⁻¹
C[C@@H]1CN(c2ccc(-c3cc(C(=O)NCCOCCOCCOCCOCCNC(=O)Cn4cc(-c5[nH]cc(C(=O)N[C@@H](CC(N)=O)c6ccc(F)c(Cl)c6)c5-c5ccc(Cl)cc5F)cn4)ccc3F)cc2NC(=O)c2c[nH]c(=O)cc2C(F)(F)F)C[C@H](C)N1C | DCAF1 | thermal stability, DSF | 5.5 µM | ΔTm | 8 °C
O=C(c1ccc(Br)cc1)N1CCC(n2cncc2-c2ccc(OS(=O)(=O)c3cccc4cnccc34)cc2)CC1 | P2RX7 | ligand displacement, radioligand | 1 µM, cell membranes | inhibition | > 70%
Cc1cc(NC(=O)c2cccc(NC(=O)/C=C/CN(C)C)c2)ccc1Nc1nccc(-c2cccnc2)n1 | Interleukin-1 receptor-associated kinase 1 (IRAK1, Homo sapiens, UniProt P51617) | binding, competition with immobilised ligand | 1 µM | remaining binding | 11%
CNc1ncc2c(/C=C/C(=O)N3CCC(OC)CC3)nn(Cc3cccc(C(F)(F)F)c3)c2n1 | Mitogen-activated protein kinase kinase kinase 11 (MAP3K11, Homo sapiens, UniProt Q16584) | enzyme activity, inhibitor, radiometric | 1 µM | remaining activity | 97%
N[C@H]1CC(C(=O)O)=CC(F)(F)C1 | 4-aminobutyrate aminotransferase, mitochondrial | enzyme activity, inhibitor |  | kinact/KI | 2 M⁻¹ s⁻¹
C=CC(=O)N1CCC(COCC(=O)N2CCN(c3nc(-c4cnc(N)nc4C(F)F)nc(N4CCOC[C@@H]4C)n3)CC2)CC1 | Ribosomal protein S6 kinase alpha-4, N-terminal kinase domain (RPS6KA4, Homo sapiens, UniProt O75676) | binding, competition with immobilised ligand | 1 µM | remaining binding | 93%
Cc1nn(CCc2ccccc2)c2ncc(C(=O)NCc3cccnc3)c(Cl)c12 | Prolyl endopeptidase (PREP, Homo sapiens, UniProt P48147) | enzyme activity, inhibitor, fluorescence |  | kinact | 0.000233 s⁻¹
O=C(c1ccc(I)cc1)N1CCC(n2cncc2-c2ccc(OS(=O)(=O)c3cccc4cnccc34)cc2)CC1 | P2RX7 | ligand displacement, radioligand | 1 µM, cell membranes | inhibition | > 70%
C[C@@H]1CN(c2ccc(-c3cc(C(=O)NCCOCCOCCOCCOCCOCCOCCNC(=O)/C=C/c4[nH]cc(C(=O)N[C@@H](CC(N)=O)c5ccc(F)c(Cl)c5)c4-c4ccc(Cl)cc4F)ccc3F)cc2NC(=O)c2ccc(F)cc2C(F)(F)F)C[C@H](C)N1C | DCAF1 | thermal stability, DSF | 5.5 µM | ΔTm | 5.3 °C
COc1ccccc1C(=O)/C=C/c1cn(Cc2cn(-c3ccnc4cc(Cl)ccc34)nn2)c2ccccc12 | Calcium-dependent protein kinase 1 (CDPK1, Plasmodium falciparum, UniProt P62344) | enzyme activity, inhibitor, ADP detection | 5 µM | inhibition | 88.3%
Cc1cc([C@@H](C)Nc2ccccc2C(=O)O)c2nc(N3CCC(F)(F)CC3)c(C#N)c(=O)n2c1 | Hepatocyte growth factor receptor (MET, Homo sapiens, UniProt P08581) | binding, competition with immobilised ligand | 1 µM | remaining binding | 100%
